Assay outcomes (PubChem BioAssay)
Sampled rows, rich in hits. Any-hit rate of the full collection: about 2.3%.
TAAR1 antag – antagonists of human TAAR1. Q96RJ0. CHO RD-HGA16 TAAR1, Fluo-8 calcium fluorescence, antagonist. inhibition, % at 3 µM. actives 1.5% (n = 360,000);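 active = inhibition above a per-plate cutoff, the mean inhibition of test compounds on that plate plus 3 SD, cut at about 49% in these data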;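 also: 0% = DMSO plus EC80 beta-PEA response and 100% = DMSO alone without agonist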
Target sequence (Q96RJ0 whole entry, looked up): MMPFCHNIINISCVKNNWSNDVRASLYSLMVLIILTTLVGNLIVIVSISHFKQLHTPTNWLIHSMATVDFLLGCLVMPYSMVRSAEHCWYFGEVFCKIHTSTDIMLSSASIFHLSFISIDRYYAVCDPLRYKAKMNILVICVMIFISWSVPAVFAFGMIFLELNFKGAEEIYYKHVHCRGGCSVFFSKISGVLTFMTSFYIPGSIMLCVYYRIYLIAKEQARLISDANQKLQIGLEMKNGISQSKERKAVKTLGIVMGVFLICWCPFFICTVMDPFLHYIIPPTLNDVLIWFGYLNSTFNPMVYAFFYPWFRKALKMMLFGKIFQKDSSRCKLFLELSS
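Test system: hTAAR1-expressing CHO RD-HGA16 cells, Gα16-coupled; Probe or stimulus: EC80 β-phenethylamine stimulus; Compound dosing: single nominal final test compound concentration of 3 µM; Timing: 140 s kinetic read after compound, 140 s after agonist; Signal: Fluo-8 calcium-sensitive fluorescence; Measure: % inhibition of agonist calcium response; Controls: DMSO and EC80 PEA controls.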
OXTR potentiator – human OXTR potentiation; CHO-OTR cells, Fluo-8 calcium fluorescence, potentiator mode; 0% = oxytocin EC15, 100% = EC100; AID 2445; actives 0.061% (n = 320,000); activation, % at 3 µM;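 active = activation above that plate's cutoff, the mean activation of tested compounds plus 3 SD, cut at about 6.6% in these data, passing the limit was not always enough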;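 also: 100% uses oxytocin at 75 nM as the full agonist control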
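Dosing: Single dose, 3.0 µM nominal final compound concentration | Material: Human OTR in CHO cells | Technique: Kinetic Fluo-8 calcium fluorescence | Benchmarks: EC15 oxytocin alone as 0%, 75 nM oxytocin as 100% | Probe or stimulus: Oxytocin at about EC15, sub-maximal agonist stimulus | Incubation: Compound 6 min at room temperature before oxytocin, 100 s read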
TAAR1 ag – human TAAR1 agonism; activation, % at 3 µM; actives 0.99% (n = 360,000); CHO RD-HGA16 TAAR1, Fluo-8 calcium fluorescence; vehicle wells 0%, saturating PEA agonist 100%; Q96RJ0; AID 624467;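 active = activation above the mean activation of all test compounds in the run plus 3 SD, cut at about 38% in these data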
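System: CHO RD-HGA16 cells carrying human TAAR1 plus Gα16; Incubation: 17-24 h seeding, 75 min 37 °C dye, 30 min RT; Measured by: Fluo-8 fluorescence, 5 s baseline then 140 s kinetic read; Control set: DMSO and PEA EC100; Replication: single well for each compound.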
OXTR ag – human OXTR agonism. P30559. CHO-OTR cells, Fluo-8 calcium fluorescence; normalized: DMSO 0%, oxytocin 100%. activation, % at 3 µM. actives 0.32% (n = 320,000);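 active = activation above the mean of all tested compounds plus 3 SD, cutoff set per screening run, cut at about 20% in these data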;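 also: peak over basal fluorescence ratio from a 100 s FLIPR kinetic read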
V1aR counter – V1a receptor agonism, counter-screen for OXTR agonists. activation, % at 3 µM. CHO-V1R cells, Fluo-8 calcium fluorescence, agonist mode; 0% DMSO, 100% 3 nM vasopressin. P37288. actives 0.25% (n = 320,000);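 active = activation above the mean activation of all tested compounds plus 3 SD, per screening run, cut at about 20% in these data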;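 also: signal is peak over basal fluorescence ratio across a 100 second FLIPR read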
Starred values were filed as active, the others as inactive; . = not tested or not shown.

SMILES	TAAR1 antag	OXTR potentiator	TAAR1 ag	OXTR ag	V1aR counter
Cc1cc(NC(=O)CN(C)CC(=O)Nc2ccc(Cl)c(C(F)(F)F)c2)no1	-12	-7	41*	10	8
COc1cccc(-c2cnc3c(NC=O)cc(-c4cccc(NC(C)=O)c4)cn23)c1	55*	.	9	.	.
O=C(Nc1nc2ccc(S(=O)(=O)N3CCCC3)cc2s1)C1CCCCC1	8	-3	43*	3	7
O=[N+]([O-])c1ccc(Cl)c(S(=O)(=O)NCCc2ccccn2)c1	-21	-1	28	3	4
CCOC(=O)C1CCCN(C(=S)Nc2ccc(S(=O)(=O)N3CCOCC3)cc2)C1 (centres undefined)	33	-10	46*	4	4
O=C(CSCc1ccccc1)NCCc1ccc(F)cc1	18	2	-1	-2	0
O=C(NCCn1cc(SCc2ccccc2F)c2ccccc21)c1c(F)cccc1F	83*	-6	2	1	2
C/C(=N\NC(=O)COc1ccccc1-c1ccccc1)c1ccc(O)cc1O	50*	-4	-1	-1	0
COc1ccccc1C(=O)N/C(=C/c1ccccc1)C(=O)Nc1ccc(C(=O)O)cc1	12	4	2	1	1
CCC(C)NC(=O)CSc1n[nH]c(-c2cc(Cl)ccc2OC)n1 (centres undefined)	-5	-5	2	-1	0
COc1ccc(O)c(C(=O)c2cc(C(=O)NCCc3ccccc3)c(=O)n(CCc3ccccc3)c2)c1	51*	-12	2	-1	0
COc1ccc(NC(=S)NNc2ccc(S(=O)(=O)Nc3ccccc3C(=O)O)cc2[N+](=O)[O-])cc1	-18	-2	-2	0	-1
CC(C)c1nnc(N2C(=O)C(O)=C(C(=O)c3cccs3)C2c2ccccc2)s1 (centres undefined)	25	.	40*	.	.
COc1ccc(/C=N/NC(=O)c2ccc(C)nc2)cc1O	1	0	0	1	1
O=C(CN1CCCC1c1ccc2c(c1)OCCO2)NC(=O)Nc1ccccc1 (centres undefined)	-3	-5	18	-1	1
CCc1nnc(NC(=O)c2ccc(Cl)c(S(=O)(=O)N3CCc4ccccc43)c2)s1	20	-19	13	4	3
O=c1c2cc(NC(=S)N3CCCCCC3)ccc2nc2n1CCCCC2	5	-5	4	5	8
COc1ccc(-c2cc(C(=O)N(C)Cc3nc4ccccc4c(=O)[nH]3)c3ccccc3n2)cc1OC	59*	-1	11	-1	11
CC1(C)CC(=O)C2=C(C1)Nc1ccccc1NC2c1ccc([N+](=O)[O-])cc1 (centres undefined)	-1	1	3	3	2
CCOC(=O)c1ccc(NC(=O)c2ccc(C)c(S(=O)(=O)N3CCOCC3)c2)cc1	80*	-19	25	8	8
CS(=O)(=O)c1ccc2nc(NC(=O)c3cccc(NS(=O)(=O)c4ccc(F)c(F)c4)c3)sc2c1	52*	-8	6	3	2
CCCCNC(=O)C[C@@H]1C[C@@]2(C(=O)OCC)CCCC=C2N(CCc2ccc(OC)c(OC)c2)C1=O	-25	.	1	.	.
CCCCCc1c(-c2ccc(Cl)cc2)ncn1CCc1ccccc1OC	19	.	28	.	.
O=C(NNc1c2ccccc2nc2ccccc12)c1ccc(O)cc1O	61*	-11	15	-2	1
O=C1c2cc(Cl)ccc2OC2(CCNCC2)C12CC(c1ccccc1)=NO2 (centres undefined)	39	-15	43*	15	5
SMILES	TAAR1 antag	OXTR potentiator	TAAR1 ag	OXTR ag	V1aR counter
O=[N+]([O-])c1ccc(Cl)c(S(=O)(=O)NC2=NCCC2)c1	0	.	4	.	.
O=C(O)c1sccc1SCc1ccc(Cl)c(Cl)c1	9	-22	1	19	22*
O=C(c1cc(-c2ccccc2)nn1-c1ccccc1)N1CCN(S(=O)(=O)c2c(F)cccc2F)CC1	42	-3	3	0	2
Cc1ccc(-c2nc3cccnc3o2)cc1NC(=O)COc1ccc(C(C)(C)C)cc1	69*	-21	17	-1	1
Cc1ccccc1CCNC(=O)CCn1ccc2cc(S(=O)(=O)N3CCCC3)ccc21	-3	-8	44*	-1	0
Cc1ccc(OCCOC(=O)c2cc(S(=O)(=O)N3CCCCC3)ccc2N2CCOCC2)cc1	50*	-8	0	-1	0
CC(NS(=O)(=O)c1ccc(Br)cc1F)[C@H](O)c1ccccc1 (some centres undefined)	10	.	1	.	.
COc1cc(OC)nc(Nc2nc(C(N)Cc3ccc(C(F)(F)F)cc3)cs2)n1 (centres undefined)	34	.	53*	.	.
COc1ccc(CN2C(=O)[C@H]3Cc4c([nH]c5ccccc45)C(C)(C)N3C2=O)cc1	56*	-13	18	5	4
CCN1C(=S)N[C@@H](c2ccccc2)C(C(=O)OC)=C1C	-4	-5	3	-2	-2
CCCCCCCCCCCCCCCC[n+]1cccc(C(=O)N(CC)CC)c1	42	-19	8	37*	24*
COc1ccc(C(=O)NNC(=O)CSc2nnc(COc3ccc4ccccc4c3)n2C)cc1	-2	-1	44*	0	-1
O=C(OCC(=O)N(CCc1ccccc1)Cc1ccccc1)c1ccccc1O	48	-12	4	2	6
COC(=O)[C@H](CC(C)C)NC(=O)/C=C/[C@H]1O[C@@H](n2cc(C)c(=O)[nH]c2=O)C[C@@H]1O	-4	.	0	.	.
NS(=O)(=O)c1ccc(CNC(=O)c2cc(-c3cccnc3)nc3ccccc23)cc1	2	5	-1	1	0
COc1ccccc1/C=N/NC(=O)c1cccc(NC(=O)c2ccccc2C)c1	44	-5	10	3	8
COc1ccccc1/C=N/NC(=O)c1cccc(NC(=O)c2ccccc2Cl)c1	49*	-4	10	-1	1
CC(C)(C)c1cc(C(=O)Nc2ccc(F)cc2)n(Cc2ccc(F)cc2)n1	65*	-15	2	1	0
CCOCCCN(C(=O)Cn1nnc(-c2ccc(C)o2)n1)C(C(=O)NCC1CCCO1)c1ccc(F)cc1 (centres undefined)	-2	2	-3	-1	0
O=C(Nc1cccc(C(=O)N2CCOCC2)c1)C1CCCCC1	-6	.	0	.	.
CCN(CC)S(=O)(=O)c1ccc(N2CCOCC2)c(NC(=O)c2cccc3c(=O)c(C)c(-c4ccccc4)oc23)c1	54*	-15	9	-2	1
CCCCCCSc1cccc(-c2nc3cc(C)ccn3c2NCc2ccccc2)c1	-26	-7	1	-1	1
Cc1ccc(NC(=O)N2CCCC2C(=O)Nc2c(C)cc(C)cc2C)cc1 (centres undefined)	4	2	0	-1	-1
Cc1ccc(S(=O)(=O)N2CCOCC2)cc1C(=O)NC(=S)N1CC(C)CC(C)C1 (centres undefined)	-2	-7	39*	-1	0
CC(C)(C)C(=O)Nc1scc(-c2ccc(-c3ccccc3)cc2)c1C(=O)O	-2	-23	4	26*	39*
